Compound activity deposited in PubChem by several laboratories.
An excerpt weighted towards active compounds, which were near 1.9% of everything screened.
V-ATPase pHluor = regulators of yeast V-ATPase proton transport; S. cerevisiae, pHLuorin cytosolic pH fluorescence; response, % at 10 µM; hit rate 0.37% among 350,000; in the data active = response mostly above about 7.3%, no sharp cut-off; inactive = mostly below about 5.4%; note: actives read high
T cell HTS = T cell immune modulation candidate | 2C CD8+ T cell-vesicle binding, flow cytometry; hits give low values | response (vesicle binding), % at 7 µM | hit rate 0.068% among 330,000 | AID 2052;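 active = response, share of CD8 T cells binding vesicles, and their 90th percentile fluorescence all below set limits, cut at about 80% in these data, passing the limit was not always enough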;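 note: values below 100% mean blocked vesicle binding to the CD8+ T cells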
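Test system: purified 2C TCR transgenic mouse naive CD8+ T cells. Probe or stimulus: QL9-peptide-loaded Drosophila micro-vesicles bearing Ld, ICAM-1 and B7-1. Incubation: binding step 1.5 h, 37 °C, antibody labelling 20 min, ice. Measured by: flow cytometry of vesicle-bound cells.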
MIN6 prolif = MIN6 beta-cell proliferation induction; hit rate 0.29% among 330,000; proliferation, % at 10 µM; AID 2380; MIN6 cells proliferation, ATPlite luminescence, 48 h; cells starved in 0.2% serum; 100% = growth in 10% serum;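 active = compounds whose signal lies at least 3.5 SD above the mean of all wells on their plate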;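 note: 0% = DMSO-treated cells in low-serum medium and 100% = 10% serum control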
KLK7 zymogen act = activates the human kallikrein-7 zymogen; purified proKLK7, EDANS-DABCYL substrate fluorescence; 100% is mature enzyme control, 0% vehicle; P49862; activation, % at 7 µM; hit rate 0.9% among 370,000; AID 652039;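 active = activation above the mean of all tested compounds plus 3 SD, computed per campaign excluding outliers beyond control limits, cut at about 13% in these data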
Target sequence (P49862 whole entry, looked up): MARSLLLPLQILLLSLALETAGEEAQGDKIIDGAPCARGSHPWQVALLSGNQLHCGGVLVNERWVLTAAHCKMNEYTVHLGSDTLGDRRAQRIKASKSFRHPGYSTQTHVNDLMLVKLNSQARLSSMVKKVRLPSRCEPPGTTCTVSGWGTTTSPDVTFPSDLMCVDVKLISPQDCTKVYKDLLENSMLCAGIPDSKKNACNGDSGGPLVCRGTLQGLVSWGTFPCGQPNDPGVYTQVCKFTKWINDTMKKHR
CR mimetic SO = lowers age-related superoxide in aged yeast cells. S. cerevisiae aged cells, superoxide DHE fluorescence; hits give low values. superoxide response (% of plate mean), % at 10 µM. hit rate 0.18% among 330,000;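 active = superoxide response under a set limit, about three screen SD below normal, cut at about 65% in these data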;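 note: yeast aged for seven days with compound at 30 °C before DHE staining; 100% = average MFI of all compound-treated wells on the plate with controls excluded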
Rce1 inhib = blocks yeast Ras-converting enzyme | calls only | Q03530 | AID 2563 | hit rate 0.27% among 290,000 | yeast membranes, quenched prenylated peptide cleavage fluorescence;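 active = fall in fluorescence gain of 50% or more versus controls, with final raw signal at or below 3038400; inconclusive = same 50% fall but final raw signal above 3038400; inactive = fall in fluorescence gain under 50%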;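 note: plate controls were neutral control wells for no effect and wells lacking membranes for full effect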
Target sequence (Q03530 whole entry, looked up): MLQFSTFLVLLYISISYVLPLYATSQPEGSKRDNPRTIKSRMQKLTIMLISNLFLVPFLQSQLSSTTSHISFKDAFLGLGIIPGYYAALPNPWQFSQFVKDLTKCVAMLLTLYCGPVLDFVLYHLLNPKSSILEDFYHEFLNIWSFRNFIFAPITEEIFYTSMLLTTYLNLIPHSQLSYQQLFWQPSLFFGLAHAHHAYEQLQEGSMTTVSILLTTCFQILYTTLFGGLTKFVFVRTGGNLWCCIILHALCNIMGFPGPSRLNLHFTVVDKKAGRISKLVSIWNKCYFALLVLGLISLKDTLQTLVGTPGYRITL
proKLK7 act conf = confirmation of human kallikrein-7 zymogen activators | AID 686949 | hit rate 68% among 3,200 | shares compounds with KLK7 zymogen act | purified proKLK7, EDANS-DABCYL substrate fluorescence; scaled: vehicle 0, mature enzyme 100 | activation, % at 7 µM;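 active = activation, as change over the incubation, above the mean of all tested compounds plus 3 SD, cut at about 13% in these data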
EDANS interfere = optically interferes with EDANS-DABCYL signal, flagging KLK7 hits; shares compounds with KLK7 zymogen act; EDANS-DABCYL substrate fluorescence interference, no enzyme, 4 h; solvent 0%, active enzyme control 100%; activation, % at 7 µM; hit rate 80% among 3,200;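 active = activation above the all-compound mean plus 3 SD, ignoring values outside control-based bounds, cut at about 4.8% in these data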;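 note: value is the 4 h activation minus the activation read at time zero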
EDANS interf = EDANS fluorescence interference in dose response, no enzyme; shares compounds with KLK7 zymogen act; EDANS-DABCYL peptide fluorescence interference; EC50, µM; hit rate 20% among 250; AID 720493;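 active = compounds that raise the fluorescence signal in this interference counterscreen, with EC50 at or below 10 µM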;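 note: intact quenched peptide substrate alone read at 355 nm excitation and 520 nm emission; signal is fluorescence gain from T0 to T4 after four hours at room temperature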
* hit, by the source's call; i = inactive; ? = inconclusive; / = not tested or not shown.

SMILES	V-ATPase pHluor	T cell HTS	MIN6 prolif	KLK7 zymogen act	CR mimetic SO	Rce1 inhib	proKLK7 act conf	EDANS interfere	others
COc1ccc2cc(C3=CC(=O)CCC3)ccc2c1	-10	/	/	24*	/	/	-47	-49
Cc1c(Cl)cc(C(C)C)c(O)c1CN1CCOCC1	-3	/	/	0	/	/	/	/
CCN1CCN(S(=O)(=O)c2ccc3c4c(cccc24)C(=O)N3CC)CC1	8	334	-5	56*	87	/	44*	46*
CS(=O)(=O)N1CCN(C(=O)c2cc(-c3ccccc3)nc3ccccc23)CC1	-1	278	-4	0	89	i	/	/
O=C1CN(C(=O)NCC(=O)N[C@H](C(=O)O)c2ccccc2)c2ccccc2N1	2	422	0	0	73	i	/	/
Cc1cc(=O)[nH]c(SCc2nc3ncccn3c2Br)n1	0	338	-2	29*	107	i	12	15*
C=C(C)Cn1c2ccc(NC(=O)NCCc3cccs3)cc2c(=O)n1C	/	/	/	26*	/	/	19*	9.8*	EDANS interf=>70
CC(C)N(C(=O)[C@H]1C[C@H](CC(=O)NCCCN(C)C)C(=O)N2CCc3c([nH]c4cc(-c5ccco5)ccc34)[C@]12C)C(C)C	-1	/	/	103*	100	/	73*	88*
O=C(N[C@H](Cc1ccccc1)C(=O)NCc1ccco1)[C@H]1O[C@@H](n2ccc(=O)[nH]c2=O)[C@H](O)[C@@H]1O	/	/	/	1	/	/	/	/
COc1ccc(-c2ccc(C3C(C#N)=C(N)Oc4n[nH]c(C)c43)o2)cc1 (stereo unspecified)	-3	781	-5	14*	110	/	9	9.0*
O=C(NCCF)C1Nc2ccc(OC(F)(F)F)cc2C2C=CCC12 (stereo unspecified)	6	986	3	-1	100	i	/	/
CC1(CN2CCCC2)CCC(NC(=O)C(c2ccccc2)c2ccccc2)C(C)(C)O1 (stereo unspecified)	-2	/	/	0	/	/	/	/
O=C(COc1ccc(Cl)cc1)Nc1c(-c2cccs2)nc2ccccn12	1	327	0	13*	95	i	10	0
O=c1[nH]c(=O)c2nc(-c3ccc(Cl)cc3)cnc2[nH]1	2	267	3	57*	94	i	70*	69*
O=C1O[C@@H](c2ccc(O)cc2)Cc2cccc(O)c21	0	354	-2	49*	98	/	44*	52*
Nc1nc2ncccn2c1-c1ccc(F)c(F)c1	/	/	/	22*	/	/	24*	19*	EDANS interf=>70
COc1cccc2c1cc1c(=O)n(CC(=O)NCCCN3CCN(C)CC3)nc(C)n12	-3	318	-1	60*	94	?	83*	76*
Nc1c(Cl)cc(Cl)cc1C(=O)OCC(=O)N1CCCC1	0	174	2	13*	107	i	18*	15*	EDANS interf=>70
COc1ccc(OC)c(/C=N\NC(=O)c2ccc(=O)n(C)c2)c1	4	392	-2	16*	99	i	12	10*
CC(C)(C)n1ncc2c(=O)n(Cc3ccccc3Br)cnc21	8	229	-3	1	101	/	/	/
N=c1c(C(=O)NC2CCCCC2)cc2c(=O)n3ccccc3nc2n1CC1CCCO1 (stereo unspecified)	-15	182	5	53*	90	i	8	21*
C[C@@H]1CN([C@@H](C)CO)C(=O)CCCn2nncc2CO[C@H]1CN(C)Cc1ccc(Oc2ccccc2)cc1	-3	/	/	0	/	/	/	/
N#CC(C#N)=C1C=C2C=C(N3CCCCC3)CCC2CC1 (stereo unspecified)	/	511	/	/	70	/	/	/
CCSC(=Nc1ccccc1)N1CCOCC1	-2	234	-2	0	110	i	/	/
CC(C)Cc1nc2n[nH]c(N)c2c2c1CCCC2	2	557	2	0	91	i	/	/
SMILES	V-ATPase pHluor	T cell HTS	MIN6 prolif	KLK7 zymogen act	CR mimetic SO	Rce1 inhib	proKLK7 act conf	EDANS interfere	others
O=C(NCC(=O)N1CCN(c2ccccc2O)CC1)c1cccs1	1	458	2	0	112	i	/	/
CN(CCC#N)C(=O)COC(=O)c1cc(Cl)cc(Cl)c1N	8	657	-1	16*	97	?	12	11*
CCCCn1c(N)c(N(CC(C)C)C(=O)COC(=O)Cc2cccc(OC)c2)c(=O)[nH]c1=O	7	221	0	0	94	i	/	/
CCc1ccc(NC(=O)Cn2nc(C)n3cccc3c2=O)cc1	2	554	0	0	88	i	/	/
CN1CCN(c2ccc(-c3cccc4nccn34)cn2)CC1	/	/	/	50*	/	/	22*	19*
CCN1C(=O)c2cccc3c(S(=O)(=O)N(C)C)ccc1c23	1	/	/	65*	/	/	73*	75*
CCN1C(=O)c2cccc3c(S(=O)(=O)N4CCNCC4)ccc1c23	-56	280	-2	171*	118	/	57*	68*
CCCCNC(=O)C[C@H]1C[C@@]2(C(=O)OC)C(=C[C@H](C(C)(C)C)O[C@@H]2C)N(Cc2ccc(Cl)cc2Cl)C1=O	/	/	/	0	/	/	/	/
Cc1ccc2c(c1)C1CS(=O)(=O)N(Cc3ccccc3)CN1C2 (stereo unspecified)	/	/	/	0	/	/	/	/
Cc1ccc(NC(=O)CCN2CCC(C)CC2)cc1	-4	194	-4	0	107	i	/	/
Cc1ccc2c(c1)c1c(n2CC(O)Cn2ccnc2C)C(=O)CCC1 (stereo unspecified)	-4	184	-1	17*	97	i	9	15*
O=C(O)c1ccc(N=c2oc3cc(O)ccc3cc2C(=O)NCc2ccccc2)cc1	0	171	-1	5	83	i	/	/
O=C(NCc1ccccc1)[C@@H]1CCCN1C(=O)[C@H]1CCCN1C(=O)c1ccccc1C(F)(F)F	/	/	/	0	/	/	/	/
COc1ccc(/C=N/NC(=O)c2ccccc2O)cc1Cn1nnc2ccccc21	0	264	2	1	97	i	/	/
COc1ccc(CCn2c(=N)c(C(=O)NCC3CCCO3)cc3c(=O)n4ccccc4nc32)cc1OC (stereo unspecified)	4	138	-1	-1	103	i	/	/
COc1ccccc1CCC(=O)Nc1ccc2c(c1)c(=O)n(C)n2C	/	/	/	27*	/	/	16*	17*
CCN(CC)C(=O)[C@H]1C[C@H](CC(=O)NCCCOC)C(=O)N2CCc3c([nH]c4cc(-c5ccco5)ccc34)[C@]12C	2	/	/	164*	113	/	166*	206*
